{"data": "Results pooled from the literature", "medium": "plasma"}
{"Structure (SMILES)": "O=C(COc1ccc(Cl)cc1)NC12CC(c3nnc([C@H]4C[C@@H](OC(F)(F)F)C4)o3)(C1)C2", "host": "human", "route": "oral", "dose": "145 mg", "notes": "multiple doses, once daily, steady state, healthy volunteers", "Cmax": "9280 nM"}
{"Structure (SMILES)": "CC(=O)N(C)[C@H]1CCN(C(=O)c2cnc3c(c2)C[C@](C)(c2ccc(F)cc2)N3)C1", "host": "male human", "route": "oral", "dose": "15 mg", "notes": "multiple doses, once daily, steady state", "Cmax": "333 nM"}
{"Structure (SMILES)": "COc1ccc2c(c1)CN(C(=O)CCN1CCC(Cc3ccccc3)CC1)CC[S@@+]2[O-]", "host": "male human", "route": "intravenous", "dose": "0.6 mg/kg", "notes": "healthy volunteers", "Cmax": "1310 ng/mL"}
{"Structure (SMILES)": "CC(C)n1c(C2CCNCC2)nc2c([N+](=O)[O-])c(Br)c(Br)cc21", "host": "human", "route": "oral", "dose": "50 mg", "notes": "patients", "Cmax": "33.6 ng/mL"}
{"Structure (SMILES)": "COc1ccc(F)cc1C(=O)NCc1ccc(-c2nn([C@@H](C)C(F)(F)F)c(N)c2C(N)=O)cc1", "host": "male human", "route": "oral", "dose": "200 mg", "notes": "single dose", "Cmax": "4490 ng/mL"}
{"Structure (SMILES)": "C=CC(=O)NC1CCN(c2ncc3ncnc(Nc4ccc(Oc5ccc6c(c5)ncn6C)c(C)c4)c3n2)CC1", "host": "male human", "route": "oral", "dose": "60 mg", "notes": "single dose, healthy volunteers", "Cmax": "1160 nM"}
{"Structure (SMILES)": "COc1ccc(-c2c(Nc3ccccn3)[nH]c3c(C4=CCCCC4)c(-c4ccccc4)nn3c2=O)cc1", "host": "human", "route": "oral", "dose": "100 mg once daily", "notes": "multiple doses, patients", "Cmax": "3490 ng/mL"}
{"Structure (SMILES)": "Cc1cc(-c2nccc3c2ccn3CC(=O)Nc2ccc(-c3cnccn3)cn2)ccn1", "host": "human", "route": "oral", "dose": "20 mg", "notes": "single dose", "Cmax": "188 nM"}
{"Structure (SMILES)": "OC[C@H]1O[C@@H](c2cc(Cc3ccc(C4CC4)cc3)c(Cl)c3c2CCO3)[C@H](O)[C@@H](O)[C@@H]1O", "host": "human", "route": "oral", "dose": "0.3 mg", "notes": "single dose, fed", "Cmax": "3.74 ng/mL"}
